High-throughput results deposited in PubChem BioAssay by several laboratories.
Only some compounds are listed: those with a hit (about 2.4% of all), similar ones and a draw of the others.
CSN inh: CSN deneddylation inhibition | Q92905 | Purified CSN, SCF-Nedd8-OG deneddylation, fluorescence polarization | inhibition, % at 12.5 µM | 360,000 compounds, 0.38% hits;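 active = pattern-corrected inhibition above about 35%, with an unprinted fluorescence ratio check between 0.5 and 1.5, limit read from the data, passing the limit was not always enough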;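 also: 0% = enzyme with substrate and 100% = substrate without enzyme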
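assay system = purified human Csn5 enzyme expressed in HEK293T cells | amount = 0.24 nM enzyme | buffer or medium = Tris/NaCl/DTT buffer, pH 7.5 | reagent = 10 nM SCFSkp2-Nedd8OG | compound = one concentration, 12.5 µM, 0.25% DMSO | times = 90 min reaction at room temperature | signal = FP | read-out basis = % inhibition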
PREPL inhibitor: inhibitors of human prolyl oligopeptidase-like enzyme PREPL | Q4J6C6 | 320,000 compounds, 0.68% hits | inhibition, % at 5.96 µM | recombinant PREPL, fluorescence polarization activity-based probe | AID 2751; in the data active = inhibition above about 43%;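 also: 0% = enzyme with DMSO and 100% = wells lacking enzyme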
HNF4A DNA FP: change in binding of human HNF4 alpha to DNA | 360,000 compounds, 0.3% hits | HNF4a-FITC DNA binding, fluorescence polarization, 1 h | activity change, % at 10 µM; in the data active = activity change above about 30%, passing the limit was not always enough
Neddyl block: inhibitors of human cullin neddylation; TR-FRET cullin neddylation, biochemical; inhibition, % at 25 µM; 360,000 compounds, 0.58% hits; in the data active = inhibition above about 36%
Target sequence (P61081 whole entry, looked up): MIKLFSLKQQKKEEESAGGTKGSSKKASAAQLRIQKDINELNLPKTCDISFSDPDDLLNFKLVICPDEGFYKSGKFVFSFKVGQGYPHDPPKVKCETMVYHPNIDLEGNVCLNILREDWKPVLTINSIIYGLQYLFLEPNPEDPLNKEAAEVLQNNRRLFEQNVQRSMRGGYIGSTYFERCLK
Target sequence (Q13564 whole entry, looked up): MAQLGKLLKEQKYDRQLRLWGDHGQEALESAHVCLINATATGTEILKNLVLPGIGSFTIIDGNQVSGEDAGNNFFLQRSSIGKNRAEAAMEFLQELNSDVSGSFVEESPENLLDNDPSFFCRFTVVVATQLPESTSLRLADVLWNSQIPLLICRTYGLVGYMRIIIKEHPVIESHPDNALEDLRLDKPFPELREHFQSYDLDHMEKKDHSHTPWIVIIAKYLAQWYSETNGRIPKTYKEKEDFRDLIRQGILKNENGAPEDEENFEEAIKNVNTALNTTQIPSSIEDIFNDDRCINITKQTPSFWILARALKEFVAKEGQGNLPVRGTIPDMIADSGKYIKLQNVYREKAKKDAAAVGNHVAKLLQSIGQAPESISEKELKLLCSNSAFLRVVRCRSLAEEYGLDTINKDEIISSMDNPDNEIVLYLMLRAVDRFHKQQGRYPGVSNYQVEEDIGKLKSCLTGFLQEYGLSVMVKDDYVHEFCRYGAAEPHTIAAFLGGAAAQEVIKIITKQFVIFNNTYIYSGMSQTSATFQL
Tb MetRS inh: Trypanosoma brucei MetRS inhibition; purified T. brucei MetRS, ATP depletion, Kinase-Glo luminescence; inhibition, % at 11.9 µM; 360,000 compounds, 0.4% hits; AID 624268;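 active = inhibition above a per-plate cutoff of the control wells' mean inhibition plus 3 SD, cut at about 5.5% in these data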;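 also: 0% = DMSO wells median and 100% = median of wells with control inhibitor compound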
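Measured by: Kinase-Glo luciferase luminescence reporting remaining unconsumed ATP. Material: purified T. brucei MetRS enzyme. Doses: 11.9 µM compound single dose, 0.9% DMSO. Medium: HEPES buffer containing pyrophosphatase, BSA, spermine, DTT. Times: 15 min preincubation, 2 h reaction, all 25 °C. Reagent: methionine, ATP and bulk E. coli tRNA.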
Rpn11 block: Rpn11 (human) deubiquitinase inhibition; human 26S proteasome, Ub4-pepOG fluorescence polarization; 20S core pre-blocked with epoxomicin; 360,000 compounds, 0.59% hits; inhibition, % at 20 µM; AID 588493;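 active = inhibition at 20 µM, scaled to each plate's controls, above about 33%, limit read from the data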
Rpn11 inh conf: Rpn11 inhibition confirmation, single concentration. shares compounds with Rpn11 block. purified human 26S proteasome, Ub4-pepOG fluorescence polarization; proteasome pretreated with epoxomicin. inhibition, % at 20 µM. 1,900 compounds, 29% hits
MMP-2 counter: counter-screen for RPN11 inhibitors: inhibition of human MMP-2; 1,900 compounds, 4% hits; inhibition, % at 20 µM; shares compounds with Rpn11 block; AID 602330; recombinant MMP-2, FRET peptide cleavage fluorescence;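 also: human MMP-2 activated beforehand with APMA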
Thrombin inh: blocks bovine thrombin, flagging nonselective RPN11 hits. bovine thrombin cleavage of Ub4-pepOG, fluorescence polarization. shares compounds with Rpn11 block. inhibition, % at 20 µM. 1,900 compounds, 13% hits;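 active = mean inhibition at least 40% at 20 µM, or signal 3 deviations below plate average, so some actives read negative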;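 also: plate controls were thrombin with DMSO for no effect and buffer wells lacking thrombin for full effect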
Active calls of the source: *; / = no result shown; + = active, no number. Rule as the data show it, unless noted: active = inhibition above about 40%; inactive = the rest.

SMILES	CSN inh	PREPL inhibitor	HNF4A DNA FP	Neddyl block	Tb MetRS inh	Rpn11 block	Rpn11 inh conf	MMP-2 counter	Thrombin inh
Cc1ccccc1CN1C(=O)C(C)Sc2ccc(-c3ccco3)cc21 (centres undefined)	29.6	/	19.3	0.4	-0.4	60.5*	46.4*	4.2	24.8
Cc1cc(C)cc(OCC(=O)OC/C(O)=C(\C#N)c2nc3ccccc3[nH]2)c1	2.2	7.1	14.9	-94.2	0.1	23.1	/	/	/
Cc1c(C(=O)N2CCCCC2)c(S(=O)(=O)N2CCC(C)CC2)c(C)n1C	4.0	-2.1	6.0	3.1	-0.1	-1.8	/	/	/
CCOC(=O)c1cc2occc2n1Cc1c(F)cccc1Cl	4.8	-4.3	16.0	5.7	0.1	42.4*	17.3	-9.3	3.4
FC(F)(F)c1nc(N2CCN(c3ccccc3)CC2)nc2c1CCCCC2	-1.7	-1.0	3.3	20.1	-0.7	47.6*	-10.7	-30.1	-11.6
Cc1cccc(-n2cnc(C(=O)NNC(=S)Nc3ccc(Cl)cc3)c2)n1	-7.8	-1.7	-4.6	14.6	-0.2	21.3	/	/	/
Cc1ccccc1-c1csc(C(O)c2cccnc2)n1 (centres undefined)	0.0	/	1.2	-8.8	0.7	-4.2	/	/	/
CCOC(=O)CSc1nc2ccccc2n1C(=O)OCC	8.7	-0.7	22.3	6.9	-0.1	45.9*	51.1*	-17.6	31.5
Cc1c(Cl)ccc2sc(N3CCN(C(=O)C4=COCCO4)CC3)nc12	3.3	26.7	0.0	5.5	-0.3	-1.5	/	/	/
CCCCCCCCCCCCCCCC[n+]1ccc(C(N)=O)cc1	3.4	37.1	14.5	-0.3	-0.9	67.2*	14.7	-10.4	-18.4
Cc1noc(C)c1S(=O)(=O)N1CCCC(C(=O)NCc2ccccc2Cl)C1 (centres undefined)	-0.3	-1.7	-0.3	-2.3	-0.3	3.4	/	/	/
COc1ccccc1S(=O)(=O)N1CCN(S(=O)(=O)c2ccccc2C#N)CC1	1.3	-6.8	5.3	4.6	-0.2	2.9	/	/	/
Fc1ccc(-c2nnc(-c3ccc4ccccc4c3)o2)cc1	3.7	/	-0.4	28.2	-0.1	0.2	/	/	/
COc1ccc(OC)c(Nc2nc3nonc3nc2N2CCCC(C)C2)c1 (centres undefined)	3.4	6.3	19.7	1.4	-0.8	61.5*	21.2	-19.3	-1.4
Cc1ccc(C(=O)Nc2cccc(NC(=O)c3cccs3)c2)c(C)c1	-3.7	-9.8	1.1	-0.8	-0.6	0.9	/	/	/
O=C1CCCN1CCCNc1nc2c(S(=O)(=O)c3ccccc3)nnn2c2ccc(Cl)cc12	6.5	-10.3	4.5	/	-0.4	44.4*	-5.8	-7.7	12.2
CC(C)CN1CCN(CCCOC(=O)Nc2cccc3ccccc23)CC1C (centres undefined)	1.7	/	-0.5	7.6	-0.2	-0.7	/	/	/
Cc1cc(F)ccc1NS(=O)(=O)c1cccc2nsnc12	2.7	19.8	2.7	-6.5	-0.1	-3.2	/	/	/
Cc1ccc(C(C)C)c(OCc2nn(CC(=O)c3ccc(Cl)cc3)c3[n+]2CCCCC3)c1	5.3	21.2	7.6	0.1	-1.0	38.6*	26.8	-12.6	10.8
CS(=O)(=O)c1ccc(Cl)c(NC(=O)CSc2nnc3n2CCCCC3)c1	0.1	/	0.9	-0.2	0.4	-3.1	/	/	/
Cc1ccc(NC(=O)C2C3C=CC4(O3)C2C(=O)N(CCCN2CCOCC2)C4C(=O)NC2CCCCC2)cc1Cl (centres undefined)	-4.4	24.7	1.8	1.6	-0.5	10.8	/	/	/
N#C/C(=C(/O)COC(=O)COc1cccc(Br)c1)c1nc2ccccc2[nH]1	1.6	-6.4	17.8	-72.6	-0.1	41.7*	37.0	-12.4	25.3
Cc1sc(NC(=O)c2cccs2)c(C(=O)OC(C)C)c1C	-8.1	11.5	-5.0	/	-1.2	50.5*	-1.6	-34.6	-3.6
Cn1c(SCC(=O)NCC2CCCO2)ncc(C(=O)Nc2ccc(Cl)cc2)c1=O (centres undefined)	8.2	-7.5	2.1	-32.2	-0.3	63.5*	10.6	-47.3	-2.8
Cc1cc(OC(=O)c2ccc(Cl)cc2Cl)nc(C)n1	-3.9	5.1	-2.3	-6.4	-0.5	+	-2.2	-46.1	5.5
SMILES	CSN inh	PREPL inhibitor	HNF4A DNA FP	Neddyl block	Tb MetRS inh	Rpn11 block	Rpn11 inh conf	MMP-2 counter	Thrombin inh
Cc1[nH]n(-c2nc(-c3ccc(Cl)cc3)cs2)c(=O)c1N=Nc1ccc(O)cc1	-9.5	18.8	13.8	-56.9	-1.2	42.2*	-4.7	-23.7	-3.0
Cc1sc2nc(CSc3nc4ccccc4c(=O)n3CCCN3CCOCC3)[nH]c(=O)c2c1C	16.5	17.1	34.2*	-1.7	0.0	50.2*	89.2*	-32.9	38.4
CCN(CC)c1ccc2cc(C(N)=O)c(=O)oc2c1	11.5	4.3	35.4	48.1*	0.0	40.3*	10.7	-43.2	5.4
OC(CNC1CCCC1)COc1ccc(Cl)cc1 (centres undefined)	2.2	-7.0	-3.7	1.5	-0.1	1.9	/	/	/
CCOC(=O)N(C)c1c(CC)nc2c(OCc3ccccc3OC)cccn12	1.9	/	-2.0	14.7	-0.4	5.8	/	/	/
Cc1ccccc1S(=O)(=O)c1c(C)cc(C)n(CC(C)C)c1=O	-1.9	-3.9	-0.6	-7.0	-1.9	0.9	/	/	/
Cc1occc1-c1nnc(SCC(=O)NCCc2ccccc2)n1Cc1ccccc1	4.8	15.8	6.4	-4.3	-0.6	85.4*	12.7	-23.3	10.9
C[C@H]1COc2cc(N(C)CCO)ccc2S(=O)(=O)N1	-1.6	/	0.1	14.3	-0.6	/	/	/	/
COC(=O)c1sc(NC(=O)/C=C/c2ccccc2Cl)nc1C	23.3	-5.3	46.9*	/	0.8	55.4*	1.4	-5.6	-12.2
Cc1nc(-c2ccc(S(=O)(=O)N3CCCCCC3)cc2)cs1	-3.9	-5.6	2.2	-2.4	-0.6	0.8	/	/	/
CCCNC(=O)C1(C)CCN(C(=O)c2cccc(C(F)(F)F)c2)C1 (centres undefined)	0.8	/	3.1	-5.5	-0.3	1.0	/	/	/
Fc1cccc(-c2cc3nc4c(c(N5CCC6(CC5)OCCO6)n3n2)CCCC4)c1	-0.6	12.1	-3.1	/	-0.1	-0.3	/	/	/
N=c1c(S(=O)(=O)c2ccccc2)cc2c(=O)n3ccccc3nc2n1C1CCCC1	8.0	0.0	11.6	36.5	-1.8	78.3*	-12.5	-44.2	-13.3
O=C(c1ccco1)N1CCN(C(=O)c2cc(-c3ccncc3)nc3ccc(Br)cc23)CC1	14.9	-1.9	20.7	-252.1	0.2	64.8*	-16.3	-2.7	0.1
